Results reported in ChEMBL document CHEMBL1151307, “Effects of tannins from Geum japonicum on the catalytic activity of thrombin and factor Xa of blood coagulation cascade” (J Nat Prod, 1998).
Calls of active or inactive are those of the source.

Columns and labels:
Prothrombin (Bos taurus) [1] = target: Prothrombin (Bos taurus) (UniProt P00735); assay: Inhibition of bovine thrombin upto 100 uM
In short: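 Bovine plasma thrombin (0.19 NIH units/mL) in Tris/0.1 M NaCl, pH 7.5, was preincubated 2 min at 37 °C with compound in 0.1% DMSO, which also served as vehicle control. Reaction was started with S-2238 (0.66 mM, as added) and read as the rise in A405 over 5 min. Results are percent inhibition of thrombin activity.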

Plasma [2] = assay: Anticoagulant activity in rabbit plasma assessed as thrombin time at 0.5 mM after 2 mins; assay type: functional, Oryctolagus cuniculus
In short: (§1)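 Rabbit plasma, 0.05 M Tris buffer and compound in Tris were preincubated for 2 min at 37 °C. Clotting was started with bovine thrombin (3-4 NIH units/mL) and timed on a fibrometer. Clotting time is in seconds, mean ± SD (n = 3-5), with Student's t-test against control. Clotting beyond 300 s was scored as no clotting.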

Coagulation factor X [3] = target: T1, Coagulation factor X (Homo sapiens, UniProt P00742); assay: Inhibition of human factor 10a-catalyzed hydrolysis of S-2222
In short: (§2)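 Compound and 0.20 mM S-2222 were mixed in 0.05 M Tris/0.1 M NaCl, pH 8.3. Reaction was started with factor Xa (50 ng/mL) and 4-nitroanilide release was read at 405 nm over 5 min at 37 °C. IC50 is the concentration giving 50% inhibition of initial activity, mean ± SD of three experiments. Ki was determined with S-2222 at 0.04-0.20 mM.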

Plasma [4] = assay: Anticoagulant activity in rabbit plasma assessed as activated partial thromboplastin time at 0.1 mM after 2 mins; assay type: functional, Oryctolagus cuniculus; settings: in the assay text read “1 mM” for “0.1 mM”
In short: (§3)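 Rabbit plasma with test compound in 0.05 M Tris buffer was incubated with APTT reagent for 2 min at 37 °C. Clotting was started with 25 mM CaCl2 and timed on a fibrometer. Clotting time is in seconds, mean ± SD (n = 3-5), compared with control by Student's t-test. Clotting beyond 300 s was scored as no clotting.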

Plasma [5] = assay: Anticoagulant activity in rabbit plasma assessed as prothrombin time at 0.1 mM after 2 mins; assay type: functional, Oryctolagus cuniculus; settings: in the assay text read “1 mM” for “0.1 mM”
In short: (§4)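 Rabbit plasma was preincubated 2 min at 37 °C with compound dissolved in 0.05 M Tris buffer plus Tris/0.1 M NaCl, pH 7.5. Clotting was triggered with thromboplastin-calcium reagent and read on a fibrometer. Clotting time is in seconds, mean ± SD (n = 3-5), with Student's t-test against control. A cut-off of >300 s was scored as no clotting.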

Prothrombin [6] = target: T2, Prothrombin (Bos taurus, UniProt P00735); assay: Inhibition of bovine thrombin by Lineweaver-Burke plot analysis
In short: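 Bovine plasma thrombin (0.19 NIH units/mL) was run in 0.05 M Tris/0.1 M NaCl, pH 7.5, at 37 °C. It was preincubated with compound for under 2 min, and the reaction was started with S-2238 at 0.6-1.7 mM. Initial rates were taken as p-nitroaniline release at 405 nm. Inhibition type and Ki came from linear-regression Lineweaver-Burk plots.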

Plasma [7] = assay: Anticoagulant activity in rabbit plasma assessed as thrombin time at 0.1 mM after 2 mins; assay type: functional, Oryctolagus cuniculus; settings: in the assay text read “1 mM” for “0.1 mM”; in short: as §1
Plasma [8] = assay: Anticoagulant activity in rabbit plasma assessed as prothrombin time at 0.5 mM after 2 mins; assay type: functional, Oryctolagus cuniculus; in short: as §4
Prothrombin [9] = target: T2, Prothrombin; assay: Inhibition of bovine thrombin-catalyzed hydrolysis of fibrinogen
In short: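 Compound at various concentrations was preincubated with thrombin (0.05 NIH units/mL solution) for 3 min at 37 °C. The reaction was started with fibrinogen (2 mg/mL solution). Clot turbidity was read at 405 nm for 5 min and velocities were taken as mOD/min. IC50 is the concentration that inhibits 50% of initial activity. Mean of three experiments.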

Coagulation factor X [10] = target: T1, Coagulation factor X; assay: Inhibition of human factor 10a; in short: as §2
Prothrombin [11] = target: T2, Prothrombin; assay: Inhibition of bovine thrombin-catalyzed hydrolysis of S-2238
In short: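 Bovine plasma thrombin (0.19 NIH units/mL solution) in 0.05 M Tris with 0.1 M NaCl (pH 7.5) was preincubated with compound for 2 min at 37 °C. S-2238 was added as a 0.66 mM solution to start the reaction. p-Nitroaniline release was followed at 405 nm over 5 min and expressed as % inhibition. IC50 is the concentration that inhibits 50% of initial activity. Mean of three experiments.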

Plasma [12] = assay: Anticoagulant activity in rabbit plasma assessed as activated partial thromboplastin time at 0.5 mM after 2 mins; assay type: functional, Oryctolagus cuniculus; in short: as §3
Plasma [13] = assay: Anticoagulant activity in rabbit plasma assessed as prothrombin time at 0.75 mM after 2 mins; assay type: functional, Oryctolagus cuniculus; in short: as §4
Plasma [14] = assay: Anticoagulant activity in rabbit plasma assessed as thrombin time at 0.25 mM after 2 mins; assay type: functional, Oryctolagus cuniculus
In short: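 TT: rabbit plasma, 0.05 M Tris and compound in Tris preincubated 2 min, then bovine thrombin (3-4 NIH units/mL) added. Clotting was timed on a fibrometer at 37 °C. Values are the mean of three determinations (mean ± SD, n = 3-5), with >300 s taken as no clotting.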

Plasma [15] = assay: Anticoagulant activity in rabbit plasma assessed as activated partial thromboplastin time at 0.25 mM after 2 mins; assay type: functional, Oryctolagus cuniculus
In short: (§5)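 APTT: rabbit plasma with compound (dissolved in 0.05 M Tris buffer) and APTT reagent preincubated 2 min, then clotting started with 25 mM CaCl2. Clotting time was read on a fibrometer at 37 °C. Values are the mean of three separate determinations (mean ± SD, n = 3-5), with clotting >300 s recorded as no clotting.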

Plasma [16] = assay: Anticoagulant activity in rabbit plasma assessed as prothrombin time at 0.25 mM after 2 mins; assay type: functional, Oryctolagus cuniculus
In short: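 PT: 0.05 M Tris/0.1 M NaCl (pH 7.5), compound in Tris and rabbit plasma incubated 2 min at 37 °C. Clotting started with thromboplastin-calcium reagent and timed on a fibrometer. Values are the mean of three determinations (mean ± SD, n = 3-5). Clotting >300 s was taken as no clotting.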

Plasma [17] = assay: Anticoagulant activity in rabbit plasma assessed as activated partial thromboplastin time at 0.75 mM after 2 mins; assay type: functional, Oryctolagus cuniculus; in short: as §3
[18] = Toxicity in po dosed mouse; assay type: organism-based; settings: in vivo
Plasma [19] = assay: Anticoagulant activity in rabbit plasma assessed as thrombin time at 0.75 mM after 2 mins; assay type: functional, Oryctolagus cuniculus; in short: as §1
[20] = Toxicity in po dosed rat; assay type: organism-based; settings: in vivo
Prothrombin (Bos taurus) [21] = target: Prothrombin (Bos taurus) (UniProt P00735); assay: Inhibition of bovine thrombin at 200 uM by Lineweaver-Burke plot analysis
In short: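 Bovine plasma thrombin at a fixed 0.19 NIH units/mL was tested in 0.05 M Tris with 0.1 M NaCl (pH 7.5) at 37 °C, with S-2238 at 0.6 to 1.7 mM. Compound and enzyme were preincubated for under 2 min before substrate was added. Initial rates were plotted as Lineweaver-Burk plots and fitted by linear regression to give the inhibition type and Ki. Mean of three.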

Plasma [22] = assay: Anticoagulant activity in rabbit plasma assessed as activated partial thromboplastin time at 2 mM after 2 mins; assay type: functional, Oryctolagus cuniculus; in short: as §3
Plasma [23] = assay: Anticoagulant activity in rabbit plasma assessed as thrombin time at 2 mM after 2 mins; assay type: functional, Oryctolagus cuniculus; in short: as §1
Plasma [24] = assay: Anticoagulant activity in rabbit plasma assessed as prothrombin time at 2 mM after 2 mins; assay type: functional, Oryctolagus cuniculus; in short: as §4
Plasma [25] = assay: Anticoagulant activity in rabbit plasma assessed as prothrombin time at 0.45 mM after 2 mins; assay type: functional, Oryctolagus cuniculus
In short: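 Rabbit plasma incubated 2 min at 37 °C with compound in 0.05 M Tris buffer plus 0.05 M Tris/0.1 M NaCl (pH 7.5); clotting started with thromboplastin-calcium reagent and timed on a fibrometer at 37 °C; clotting time in seconds, cut-off >300 s; average of three separate determinations (mean ± SD, n = 3-5).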

Plasma [26] = assay: Anticoagulant activity in rabbit plasma assessed as activated partial thromboplastin time at 0.47 mM after 2 mins; assay type: functional, Oryctolagus cuniculus; in short: as §5

T1 sequence (P00742 41-179 limits assumed): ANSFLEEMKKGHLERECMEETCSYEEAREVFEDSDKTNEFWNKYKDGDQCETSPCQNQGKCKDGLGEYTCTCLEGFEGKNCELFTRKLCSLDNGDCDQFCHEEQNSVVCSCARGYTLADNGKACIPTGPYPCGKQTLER
T1 sequence (P00742 235-488 limits assumed): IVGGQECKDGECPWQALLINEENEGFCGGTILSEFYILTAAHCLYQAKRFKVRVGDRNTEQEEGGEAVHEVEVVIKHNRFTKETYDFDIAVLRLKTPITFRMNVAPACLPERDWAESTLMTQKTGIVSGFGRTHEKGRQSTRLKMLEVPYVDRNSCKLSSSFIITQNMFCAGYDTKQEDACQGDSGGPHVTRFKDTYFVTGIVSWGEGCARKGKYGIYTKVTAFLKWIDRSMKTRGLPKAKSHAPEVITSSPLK

Structure (SMILES) | Activity (Prothrombin (Bos taurus) [1]) | IC50 (Coagulation factor X [3]) [nM] | Ki (Prothrombin [6]) [nM] | IC50 (Prothrombin [9]) [nM] | Ki (Coagulation factor X [10]) [nM] | IC50 (Prothrombin [11]) [nM] | TT (Plasma [2]) [s] | APTT (Plasma [4]) [s] | PT (Plasma [5]) [s] | TT (Plasma [7]) [s] | PT (Plasma [8]) [s] | APTT (Plasma [12]) [s] | also measured
O=C1OC[C@H]2OC(O)[C@@H]3OC(=O)c4cc(O)c(O)c(O)c4-c4c(cc(O)c(O)c4O)C(=O)O[C@H]3[C@@H]2OC(=O)c2cc(O)c(O)c(O)c2-c2c1cc(O)c(O)c2O (stereo not given in full) [PEDUNCULAGIN] |  | 560 | 42 | 150 | 990 | 180 | 22.7 | >300 | >300 | >300 | 13.5 | 43.7 | PT (Plasma [13]): 15.2 s; TT (Plasma [14]): 12.6 s; APTT (Plasma [15]): 35.3 s; PT (Plasma [16]): 10.2 s; APTT (Plasma [17]): 60.2 s; LD50 [18]: > 100 mg/kg; TT (Plasma [19]): 33.5 s; LD50 [20]: > 100 mg/kg
O=C(OC1O[C@@H]2COC(=O)c3cc(O)c(O)c(O)c3-c3c(cc(O)c(O)c3O)C(=O)O[C@H]2[C@H](OC(=O)c2cc(O)c(O)c(O)c2)[C@H]1OC(=O)c1cc(O)c(O)c(O)c1)c1cc(O)c(O)c(O)c1 (stereo not given in full) [TELLIMAGRANDIN II] |  | 210 | 420 | 14 | 440 | 70 | 18.7 | >300 | >300 | >300 | 11.9 | 45.7 | 
O=C(OC[C@H]1O[C@@H](OC(=O)c2cc(O)c(O)c(O)c2)[C@H](OC(=O)c2cc(O)c(O)c(O)c2)[C@@H](OC(=O)c2cc(O)c(O)c(O)c2)[C@@H]1OC(=O)c1cc(O)c(O)c(O)c1)c1cc(O)c(O)c(O)c1 [PENTAGALLOYL GLUCOSE] |  | 170 | 3900 | 50 | 570 | 110 | > 300 |  |  |  | > 300 | > 300 | TT (Plasma [14]): >300 s; APTT (Plasma [15]): 50.6 s; PT (Plasma [25]): >300 s; PT (Plasma [16]): 13.9 s; APTT (Plasma [26]): >300 s
COc1cc(C(=O)OC[C@H]2O[C@@H](OC(=O)c3cc(OC)c(OC)c(OC)c3)[C@H](OC(=O)c3cc(OC)c(OC)c(OC)c3)[C@@H](OC(=O)c3cc(OC)c(OC)c(OC)c3)[C@@H]2OC(=O)c2cc(OC)c(OC)c(OC)c2)cc(OC)c1OC | inactive |  |  |  |  |  |  |  |  |  |  |  | 

The next lines start with results.

Activity (Prothrombin (Bos taurus) [1]) | IC50 (Coagulation factor X [3]) [nM] | Ki (Prothrombin [6]) [nM] | IC50 (Prothrombin [9]) [nM] | Ki (Coagulation factor X [10]) [nM] | IC50 (Prothrombin [11]) [nM] | Structure (SMILES) | TT (Plasma [2]) [s] | APTT (Plasma [4]) [s] | PT (Plasma [5]) [s] | TT (Plasma [7]) [s] | PT (Plasma [8]) [s] | APTT (Plasma [12]) [s] | also measured
inactive |  |  |  |  |  | O=C(OC[C@H]1O[C@@H](OC(=O)c2ccccc2)[C@H](OC(=O)c2ccccc2)[C@@H](OC(=O)c2ccccc2)[C@@H]1OC(=O)c1ccccc1)c1ccccc1 |  |  |  |  |  |  | 
 | 720 | 980 | 59 | 450 | 280 | O=C1OC[C@@H](O)[C@H]([C@@H]2OC(=O)c3cc(O)c(O)c(O)c3-c3c(O)c(O)c(O)c4c3C(=O)O[C@H]2[C@@H]4O)OC(=O)c2cc(O)c(O)c(O)c2-c2c1cc(O)c(O)c2O [CASUARIIN] | 12.3 | >300 | >300 | >300 | 13.6 | 72.3 | 
inactive |  |  |  |  |  | COc1cc2c(c(OC)c1OC)-c1c(cc(OC)c(OC)c1OC)C(=O)O[C@H]1[C@@H]3OC(=O)c4cc(OC)c(OC)c(OC)c4-c4c(cc(OC)c(OC)c4OC)C(=O)O[C@H]3C(OC)O[C@@H]1COC2=O (stereo not given in full) |  |  |  |  |  |  | 
 |  |  | > 200000 |  | > 200000 | O=C1O[C@H]2[C@H](O)[C@@H](CO)OC(O)[C@@H]2OC(=O)c2cc(O)c(O)c(O)c2-c2c1cc(O)c(O)c2O (stereo not given in full) |  |  |  |  |  |  | Activity (Prothrombin (Bos taurus) [21]): inactive; APTT (Plasma [22]): 39.9 s; TT (Plasma [23]): 9.43 s; PT (Plasma [24]): 10 s
 |  |  | > 200000 |  | > 200000 | O=C(OC[C@H]1OC(O)[C@H](OC(=O)c2cc(O)c(O)c(O)c2)[C@@H](O)[C@@H]1O)c1cc(O)c(O)c(O)c1 (stereo not given in full) |  |  |  |  |  |  | Activity (Prothrombin (Bos taurus) [21]): inactive; APTT (Plasma [22]): 40.8 s; TT (Plasma [23]): 10.7 s; PT (Plasma [24]): 11.1 s
 | 280 | 830 | 26 | 690 | 190 | O=C1OC[C@@H](O)[C@H]([C@@H]2OC(=O)c3cc(O)c(O)c(O)c3-c3c(O)c(O)c(O)c4c3C(=O)O[C@H]2[C@H]4O)OC(=O)c2cc(O)c(O)c(O)c2-c2c1cc(O)c(O)c2O | 16.2 | >300 | >300 | >300 | 13.9 | 31.6 | 
